Screening results as filed in PubChem.
The list is not random: actives were taken first. Their share in the collection is about 9.4%.
SKKanGAS inh – S. pyogenes SKKanGAS growth inhibitors in kanamycin, primary screen, streptokinase expression inhibitor project, SKKanGAS strain, BacTiter-Glo luminescence; inhibition, % at 7.5 µM; AID 1662, 2009; 6 h; 300,000 tested, 1.3% active;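 active = mean replicate score, as percent of positive control median, at least 50; inconclusive = mean below 50 but one replicate at or above 50; inactive = mean and every replicate below 50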;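 note: strain carries kanamycin resistance gene driven by streptokinase promoter and grows in 40 µg/ml kanamycin; loss of luminescence reflects streptokinase promoter inhibition or plain growth inhibition; 0% = median of DMSO wells and 100% = positive control at its reference dose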
T cruzi repl – inhibitors of intracellular T. cruzi growth, primary screen, luminescence, NIH3T3 host cells | T. cruzi beta-gal in NIH3T3, 90 h | inhibition, % (no concentration beside the values) | 300,000 tested, 1.4% active | AID 1885, 2009;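 active = mean inhibition across valid replicates above about 55%, limit read from the data; inconclusive = mean below that limit but half or more replicates reach it; inactive = mean below it, under half of replicates reach it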;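 note: signal also drops with host cell toxicity which is not excluded here; 0% = plate median of DMSO wells and 100% = zero luminescence signal; higher percent means less beta-gal luminescence so fewer parasites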
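assay system = mouse NIH/3T3 fibroblasts infected with β-gal-expressing T. cruzi Tulahuen C4 | input = 5,000 NIH/3T3 host cells per well | buffer or medium = DMEM plus 2% FBS | timing = 3 h host attachment, then at least 90 h co-culture | measured by = GalScreen luminescence, 60 min | evaluation = luminescence reflecting intracellular parasite burden, expressed as percent inhibition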
L major viab – Leishmania major promastigote growth inhibition, primary screen. AID 1063, 2008. inhibition, % at 10 µM. 200,000 tested, 9% active. Leishmania major promastigotes, resazurin fluorescence viability; in the data active = inhibition above about 50%;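 note: promastigotes grown with compound for 44 hours at 28 °C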
Mdm2 MdmX PPI – inhibitors of human Mdm2-MdmX association, primary screen, cell-based, luminescence, split luciferase, SaOS-2, uHTS | AID 485346, 2010 | Protein Mdm4 (Homo sapiens) + E3 ubiquitin-protein ligase Mdm2 (Homo sapiens), … | 330,000 tested, 3% active | inhibition, % at 8 µM | SaOS-2 split-luciferase Mdm2/MdmX complementation;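 active = inhibition of at least 50% at 8 µM in the primary screen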
Target sequence (O15151 whole entry, looked up): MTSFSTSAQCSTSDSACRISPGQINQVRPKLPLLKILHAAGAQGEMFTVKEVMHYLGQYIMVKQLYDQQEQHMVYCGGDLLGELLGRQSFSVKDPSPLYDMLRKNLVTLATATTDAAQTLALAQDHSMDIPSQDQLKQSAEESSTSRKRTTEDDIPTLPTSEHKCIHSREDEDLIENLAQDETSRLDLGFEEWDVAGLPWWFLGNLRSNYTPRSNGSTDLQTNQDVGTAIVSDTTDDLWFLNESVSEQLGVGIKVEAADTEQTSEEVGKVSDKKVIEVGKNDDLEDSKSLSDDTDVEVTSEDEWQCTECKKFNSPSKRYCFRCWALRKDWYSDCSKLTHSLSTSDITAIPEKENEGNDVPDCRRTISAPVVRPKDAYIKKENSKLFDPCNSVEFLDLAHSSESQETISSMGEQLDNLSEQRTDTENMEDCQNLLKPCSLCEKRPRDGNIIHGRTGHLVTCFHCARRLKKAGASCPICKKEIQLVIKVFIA
Target sequence (Q00987 whole entry, looked up): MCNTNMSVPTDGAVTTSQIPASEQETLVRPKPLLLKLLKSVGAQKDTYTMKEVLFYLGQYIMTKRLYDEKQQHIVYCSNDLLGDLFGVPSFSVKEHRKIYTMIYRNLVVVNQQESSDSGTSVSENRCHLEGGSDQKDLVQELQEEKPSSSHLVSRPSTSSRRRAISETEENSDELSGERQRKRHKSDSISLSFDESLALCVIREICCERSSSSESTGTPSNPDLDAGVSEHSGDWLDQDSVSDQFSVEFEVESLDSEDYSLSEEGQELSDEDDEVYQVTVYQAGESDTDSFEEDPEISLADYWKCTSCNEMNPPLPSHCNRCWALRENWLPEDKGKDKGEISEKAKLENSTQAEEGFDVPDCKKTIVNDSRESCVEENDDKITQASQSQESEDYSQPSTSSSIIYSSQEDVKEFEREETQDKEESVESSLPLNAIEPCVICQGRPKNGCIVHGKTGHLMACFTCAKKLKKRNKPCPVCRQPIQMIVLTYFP
CSC inhib – cancer stem cell viability inhibitors, primary screen, luminescence; 300,000 tested, 1.1% active; inhibition, % at 7.5 µM; cancer stem cell-like cells viability; in the data active = inhibition above about 75%; inconclusive = no clear call, values can overlap the other calls; tested in HMLE shEcad cells
Beta apoptosis – inhibitors of cytokine-induced beta cell apoptosis, primary screen, luminescence; AID 435005, 2010; 300,000 tested, 0.8% active; INS-1E cytokine-induced death, ATP luminescence, 48 h; percent of positive-control rescue, neutral wells zero; protection from apoptosis, % (concentration not given with the values);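 active = Every replicate reaches about 75%, or at least half do and their mean reaches it too, limit read from the data; inconclusive = At least half of replicates reach the limit but their mean does not; inactive = Under half of replicates reach the limit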;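 note: 0% = cytokine-treated negative control wells and 100% = positive control rescue; higher means more ATP so stronger rescue from cytokine killing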
* marks the source's active call; other numbers are inactive results; u = inconclusive; x = no result given.

SMILES	SKKanGAS inh	T cruzi repl	L major viab	Mdm2 MdmX PPI	CSC inhib	Beta apoptosis
O=[N+]([O-])c1ccc(-c2nc(NCc3cccnc3)c3ccccc3n2)cc1	10	2	x	29	16	1
COc1cccc(N/N=C/c2cccc(Br)c2O)c1	63*	65*	x	-49	44	19
O=C(Nc1ccccc1)c1nc[nH]c1C(=O)NCCCNC(=O)c1[nH]cnc1C(=O)Nc1ccccc1	x	x	x	39	-6	3
Oc1ccccc1/C=N/Nc1nc2ccccc2o1	106*	56*	x	-36	u	98*
CC(=O)N1CCCc2cc(S(=O)(=O)N(CC(C)C)CC(C)C)ccc21	-2	8	85*	-10	9	7
CC(OC(=O)C1CC1C)C(=O)Nc1ncc(Cl)cc1Cl (stereo unspecified)	-7	-12	x	9	-10	-4
CNC(=O)COC(=O)c1ccc(OCC(=O)Nc2ccccc2OC)c(OC)c1	3	0	-1	8	1	-11
Nc1nc(-c2cccc(NS(=O)(=O)c3ccccc3)c2)cs1	-6	-3	59*	15	-4	-1
CC(=O)Nc1ccc(CN2CCCCCCC2)cc1	1	-6	-6	-1	-17	13
COC(=O)c1cc(OC)c(OC)cc1NCC(=O)Nc1ccc(OC)c(OC)c1	-9	5	53*	9	-11	-1
COc1ccc(O)c(-c2cc(-c3cccc(Br)c3)n[nH]2)c1	56*	-4	37	-65	-18	23
COCCNC(=O)C(=O)N/N=C/c1ccc(C(=O)OC)cc1	2	-10	0	13	-6	0
CCOC(=O)c1c(C)n(C)c2ccc(OCC(O)CN3CCCCCC3)cc12 (stereo unspecified)	-2	5	98*	-14	-10	-3
CN(C)CCCSc1nc2ccccc2s1	-24	71*	9	3	-16	0
CC(C)(C)C(=O)N1CCN(c2ccc([N+](=O)[O-])cc2Cl)CC1	0	-6	-2	-22	0	1
Cc1oc(-c2cc3c(cc2Cl)OCO3)nc1CN1CCCC1c1ccc(F)cc1 (stereo unspecified)	0	6	16	20	13	2
Cc1cccc(N2CCN(C(=S)Nc3ccc4nc(N5CCN(C)CC5)cc(C)c4c3)CC2)c1C	-23	65*	101*	x	x	x
COc1cc(NC(=O)c2ccc(OC)c([N+](=O)[O-])c2)ccc1NC(=O)c1cccs1	4	5	84*	38	-1	-3
Cc1ccc(S(=O)(=O)N2CCC(C(=O)Nc3ccc(S(=O)(=O)N4CCCC4)cc3)CC2)cc1C	11	74*	x	17	6	7
Cc1nc(Nc2ccc(F)cc2)[nH]c(=O)c1CCC(C)C	16	3	53*	10	10	17
O=C(Nc1ccncc1)Nc1ccc(Br)cc1Cl	3	56*	x	16	13	-1
CCOC1=C/C(=C/c2c(N)n3nc(-c4ccccc4)sc3nc2=O)C=CC1=O	15	-7	12	-30	x	x
CCOC(=O)c1c(-c2ccc(C)cc2)csc1NC(=O)C1CCCO1 (stereo unspecified)	5	16	7	19	3	6
O=C(NC(=S)NNC(=O)c1ccco1)c1ccc(Br)cc1	55*	-49	x	38	9	4
CCN(CC)S(=O)(=O)c1ccc2c(c1)nc(CCC(=O)Nc1ccc(N3CCOCC3)cc1)n2C	3	3	-1	32	x	-2
SMILES	SKKanGAS inh	T cruzi repl	L major viab	Mdm2 MdmX PPI	CSC inhib	Beta apoptosis
CCCN(CCO)Cc1cccc(Oc2ccccc2)c1	-3	22	97*	9	6	4
CC12CC(NC(=O)N1c1cccc(C(=O)NCc3ccccn3)c1)c1ccccc1O2 (stereo unspecified)	-4	-6	x	2	-14	-11
Cn1cccc1/C=N/N1CCN(Cc2cccc3ccccc23)CC1	2	19	x	2	7	4
C/C(=N\NC(=O)c1cc2ccccc2cc1O)c1cccs1	71*	55*	x	-89	54	2
C=CCn1c(SCc2ccc(C#N)cc2)nnc1-c1cccc(OC)c1	-6	-2	84*	-3	-1	x
COc1ccccc1C(=O)Nc1nnc(S(=O)(=O)N2CCN(c3ccc(F)cc3)CC2)s1	54*	4	x	4	10	5
COc1ccc(Cl)cc1C(=O)C1CCCN(Cc2cnc(N3CCOCC3)s2)C1 (stereo unspecified)	-1	72*	4	-4	-7	x
O=C(Nc1ccc(S(=O)(=O)N2CCCC2)cc1)c1ccc(CN2CCc3ccccc3C2)cc1	12	6	90*	21	x	4
Oc1ccc(/C=N/n2c(-c3ccco3)csc2=Nc2cccnc2)c(O)c1	6	4	99*	45	72	5
COc1ccc(N(C)C(=O)c2cc3c(s2)-c2ccccc2OC3)c(OC)c1	2	28	x	-16	x	1
COc1ccc(Nc2nc(C)c3ccccc3n2)cc1	-4	-20	34	-97	0	-2
CCOC(=O)C1CCN(C(c2cc3ccc(C)c(C)c3[nH]c2=O)c2nnnn2C2CCCCC2)CC1 (stereo unspecified)	0	1	86*	16	-3	-6
CCCCCCc1cc2cc(C(=O)NC)c(=N)oc2cc1O	15	-20	58*	50	35	13
Cc1c(C(=O)Nc2nc3ccccc3[nH]2)oc2c(Cl)cccc12	67*	70*	43	32	10	38
CC(=O)c1c(C)[nH]c(C(=O)CSc2nnc(-c3ccco3)n2Cc2ccccc2)c1C	7	2	29	23	-2	0
CC(C)c1c(O)cc(-c2ccncc2)n(-c2ccc(Cl)cc2)c1=O	-1	1	54*	-6	-9	-4
CSc1cccc(-n2ccc(=O)c(C)c2C)c1	-1	-11	x	6	-14	3
CC(C)(C)NC(=O)C(c1ccc(O)cc1)N(C(=O)CCC(=O)Nc1ccccn1)c1ccc(F)cc1 (stereo unspecified)	-5	0	x	11	-5	-2
CC(=O)NCCC(=O)Nc1cc(S(=O)(=O)N2CCCCC2)ccc1N1CCCCC1	x	x	x	14	x	-5
